MBD2 DNA inh: inhibitors of human MBD2 binding to methylated oligonucleotide. Q9UBB5. TR-FRET. inhibition, % at 4.4 µM. 370,000 compounds, 0.31% hits. AID 686964; in the data active = inhibition above about 13%
Target sequence (Q9UBB5 whole entry, looked up): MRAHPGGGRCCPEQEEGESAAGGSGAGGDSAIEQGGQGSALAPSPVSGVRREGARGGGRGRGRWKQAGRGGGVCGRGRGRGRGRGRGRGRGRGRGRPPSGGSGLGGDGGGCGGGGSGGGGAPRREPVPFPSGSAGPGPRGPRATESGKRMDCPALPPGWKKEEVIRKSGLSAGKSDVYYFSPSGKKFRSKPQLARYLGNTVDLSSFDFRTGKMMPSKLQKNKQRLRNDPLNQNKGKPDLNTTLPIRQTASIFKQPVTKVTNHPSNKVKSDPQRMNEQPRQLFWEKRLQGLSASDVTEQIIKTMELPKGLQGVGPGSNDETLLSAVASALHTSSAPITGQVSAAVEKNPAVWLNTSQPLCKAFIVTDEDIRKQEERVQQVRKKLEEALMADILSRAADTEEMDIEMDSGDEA
CSN deneddyl inh: inhibitors of human CSN-mediated cullin deneddylation; Q92905; Purified CSN, SCF-Nedd8-OG deneddylation, fluorescence polarization; inhibition, % at 12.5 µM; 360,000 compounds, 0.38% hits;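 active = pattern-corrected inhibition above about 35%, with an unprinted fluorescence ratio check between 0.5 and 1.5, limit read from the data, passing the limit was not always enough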;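 note: 0% = enzyme with substrate and 100% = substrate without enzyme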
Target sequence (Q92905 whole entry, looked up, one chain of several): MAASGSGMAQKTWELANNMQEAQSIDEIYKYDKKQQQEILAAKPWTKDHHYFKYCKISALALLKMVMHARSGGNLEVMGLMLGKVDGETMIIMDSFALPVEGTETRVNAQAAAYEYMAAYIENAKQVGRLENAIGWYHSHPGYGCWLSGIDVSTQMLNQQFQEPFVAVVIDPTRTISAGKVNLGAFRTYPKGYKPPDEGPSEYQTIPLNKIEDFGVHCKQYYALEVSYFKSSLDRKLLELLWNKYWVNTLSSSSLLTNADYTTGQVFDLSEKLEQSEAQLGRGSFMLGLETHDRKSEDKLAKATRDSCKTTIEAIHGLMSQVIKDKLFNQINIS
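Test system: purified human Csn5 enzyme expressed in HEK293T cells. Amount: 0.24 nM enzyme. Reagent: SCFSkp2-Nedd8OG substrate at 10 nM final. Schedule: 90 min incubation of compound, enzyme and substrate at room temperature. Detection: fluorescence polarization. Read-out: % inhibition of substrate cleavage by Csn5.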
ATG4B inh: blocks human ATG4B protease cleavage of LC3 substrate | Q9Y4P1 | ATG4B cleavage of LC3-PLA2, NBD-HPC fluorescence, 1 h | inhibition, % at 8.33 µM | 340,000 compounds, 0.51% hits | AID 504462; in the data active = inhibition above about 40%
rCAG binder: binds r(CAG) RNA repeats | 370,000 compounds, 1.3% hits | r(CAG) RNA repeat, TO-PRO-1 dye displacement fluorescence | inhibition, % at 3 µM;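 active = inhibition above the plate cutoff, the mean of all test compounds on that plate plus 3 SD, cut at about 35% in these data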;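 note: 0% = DMSO alone and 100% = 100 µM mitoxantrone as full dye displacement; higher means more dye released from RNA so lower well fluorescence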
LEDGF integ inh: blocks HIV-1 LEDGF/p75-dependent DNA integration | 370,000 compounds, 0.64% hits | inhibition, % at 3.7 µM | AID 743269 | TR-FRET IN-LEDGF/p75 DNA integration, Eu/Cy5;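 active = inhibition above the screen-wide mean plus 3 SD, cut at about 13% in these data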;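 note: signal is the Cy5 over europium emission ratio at 671 and 618 nm; 0% = plate median of compound wells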
UHRF1 binding: human UHRF1 methylated DNA binding inhibitors; inhibition, % at 4.4 µM; Q96T88; AID 687016; UHRF1 binding to methylated oligo, TR-FRET; 370,000 compounds, 0.75% hits; in the data active = inhibition above about 21%;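 note: UHRF1 SRA domain binding a hemimethylated CpG hairpin DNA probe; 0% = median of test compound wells and 100% = reference inhibitor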
rCAG binder conf: r(CAG) RNA repeat binding, confirmation; inhibition, % at 3 µM; 4,300 compounds, 70% hits; shares compounds with rCAG binder; TO-PRO-1 dye displacement fluorescence;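 active = inhibition above a per-plate cutoff, the mean inhibition of sample wells plus 3 SD, cut at about 35% in these data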;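 note: loss of TO-PRO-1 fluorescence as compound displaces dye from 1x1 AA loop RNA; 0% = DMSO only wells and 100% = 100 µM mitoxantrone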
dCAG dye counter: counter-screen for rCAG RNA binders: DNA CAG dye complex inhibitors; shares compounds with rCAG binder; 4,300 compounds, 94% hits; d(CAG) DNA oligo TO-PRO-1 dye displacement, fluorescence; inhibition, % at 3 µM;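 active = inhibition above its plate's cutoff, the mean test-well inhibition plus 3 SD, cut at about 4.8% in these data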;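 note: 0% = DNA dye mix with DMSO and 100% = 100 µM mitoxantrone; hits displace the dye from DNA and so lower well fluorescence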
dCAG dye DR: disrupts DNA CAG TO-PRO-1 complex in dose response; IC50, µM; AID 686960; shares compounds with rCAG binder; 250 compounds, 20% hits; DNA CAG/GTC duplex TO-PRO-1 dye displacement fluorescence; in the data active = IC50 below about 10 µM
An asterisk follows results filed as active; / = no result given. In the library only some 3.1% were active in any assay of this set; here they are far more common.

SMILES | MBD2 DNA inh | CSN deneddyl inh | ATG4B inh | rCAG binder | LEDGF integ inh | UHRF1 binding | rCAG binder conf | dCAG dye counter | others
COC(=O)C(C)N1C(=O)S/C(=C\c2ccc(-c3ccc(C(=O)O)cc3C)o2)C1=O (stereo unspecified) | 0.3 | 19.0 | 16.7 | 43.9* | 11.6 | 15.6 | 33.1 | 7.8*
CCOC(=O)[C@@]12CCCC=C1N(CCc1ccc(Cl)cc1)C(=O)[C@H]2CC(=O)N1CCCC1 | 1.9 | / | / | 5.6 | 0.1 | 1.5 | / | /
CC(c1ccco1)N(C(=O)c1ccccc1NS(=O)(=O)c1cc([N+](=O)[O-])ccc1Cl)c1ccccn1 (stereo unspecified) | 6.0 | -2.6 | -10.3 | 57.7* | 4.3 | 26.2* | 53.2* | 20.6*
COc1ccc(CSc2nnc(SCc3ccccc3)s2)cc1 | 0.8 | / | / | 0.4 | -4.1 | -0.5 | / | /
CC(C)CC(O)(CC(C)C)c1cn(C(=O)N(c2ccccc2)c2ccccc2)nn1 | 1.7 | / | / | / | -0.6 | -0.2 | / | /
Cc1ccc(S(=O)(=O)/N=C2\C=C(NS(=O)(=O)c3ccccc3)C(=O)c3ccccc32)c(C)c1 | -16.7 | 3.1 | -0.3 | 53.9* | 1.7 | -2.3 | 85.8* | 58.2*
COC(=O)CN(Cc1cn(Cc2ccccc2)nn1)S(=O)(=O)c1ccccc1Br | 2.4 | / | / | 0.9 | 2.1 | 0.4 | / | /
O=C(NCC(c1cccs1)N1CCOCC1)c1ccccc1NS(=O)(=O)c1ccc(Br)cc1 (stereo unspecified) | 2.4 | -2.0 | -5.1 | 49.0* | -1.5 | -2.2 | 46.5* | 14.7*
COc1ccc(COC[C@H](C)N2C[C@@H](C)[C@H](CN(C)S(=O)(=O)c3ccc(F)cc3)OCCCC[C@H](C)Oc3ccc(NC(=O)Nc4ccccc4)cc3C2=O)cc1 | 1.8 | / | / | / | -1.5 | 4.1 | / | /
COC(=O)C1CN(Cc2cn(CCOC(C)=O)nn2)CCS(=O)(=O)N1Cc1ccc(C)cc1 (stereo unspecified) | -2.9 | / | / | 0.5 | -1.8 | 0.5 | / | /
C#CCN1CC(N(C)CCO)CS1(=O)=O (stereo unspecified) | -4.4 | / | / | -0.1 | -1.6 | 10.7 | / | /
N#C/C(=C\c1ccc(C(=O)O)cc1)S(=O)(=O)c1cc(Br)ccc1Br | 0.7 | 5.7 | -1.3 | 54.8* | -2.2 | 2.6 | 11.6 | 1.2
Cc1noc(C)c1CSc1nc2sc(C)c(C)c2c(=O)n1-c1ccccc1 | 3.5 | 2.2 | 8.7 | 5.3 | -3.1 | 3.6 | / | /
CCCCCCCCCCCC1=C(O)C(=O)C=C(O)C1=O | / | 2.8 | -34.7 | / | / | / | / | /
CCOC(=O)C1=C(O)/C(=C/c2cc(OC)c(OC)c(OC)c2)SC1=Nc1ccc(OC)cc1 | 0.1 | -1.5 | -17.7 | 7.1 | 1.7 | -0.2 | / | /
COc1cc(OC)c(NC(=O)c2cc3ccccc3cc2O)cc1Cl | 4.0 | 0.0 | 17.6 | 34.9* | -1.0 | 5.6 | 46.6* | 22.5*
CCN(CC)c1cc(-c2ccccc2)ncn1 | 1.9 | 0.1 | -0.7 | -4.6 | -6.9 | 4.2 | / | /
COCCCNC(=O)C1CCN(S(=O)(=O)c2ccc3[nH]c(=O)oc3c2)CC1 | -2.0 | / | / | 5.8 | 5.7 | -1.9 | / | /
CC(C)(C)c1ccc(Oc2ccc(NC(=O)C3CC=CCC3C(=O)O)cc2)cc1 (stereo unspecified) | -7.5 | 7.6 | 6.3 | 34.7* | -3.5 | -3.7 | 45.4* | 11.7*
CCOc1ccc(CCNC(=O)c2cc(-c3ccccc3)c(N3CCOCC3)s2)cc1OC | 1.9 | / | / | 10.2 | -1.9 | 1.1 | / | /
Cc1cc(NC(=O)C2CCCCC2)ncc1NC(=O)c1ccccn1 | -1.5 | 0.7 | 11.9 | -5.4 | -1.7 | -0.9 | / | /
CC1=NN(C(N)=S)C(=O)C1N=Nc1ccccc1C(=O)O (stereo unspecified) | -11.9 | -3.0 | 3.3 | 5.9 | 3.4 | -10.7 | / | /
O=C1C(=Cc2cn(-c3ccccc3)nc2-c2ccc(OCc3ccccc3F)cc2)SC(=S)N1CCS(=O)(=O)O | 2.7 | 50.0 | / | 71.8* | 1.4 | 58.0* | 65.5* | 44.8*
Cc1nn(CCc2nc(-c3ccco3)cs2)c2[nH]c(=O)cc(C(F)(F)F)c12 | 0.7 | 30.1 | 19.1 | 58.0* | 2.7 | -1.9 | 12.8 | 1.2
Cc1[nH]n2c(=O)cc(-c3ccc([N+](=O)[O-])cc3)nc2c1-c1ccccc1 | -2.0 | -2.3 | 2.8 | 91.3* | 2.7 | -0.3 | 86.7* | 63.5*
SMILES | MBD2 DNA inh | CSN deneddyl inh | ATG4B inh | rCAG binder | LEDGF integ inh | UHRF1 binding | rCAG binder conf | dCAG dye counter | others
CCOC(=O)[C@@]12CCCC3=C1N(CCC3)C(=O)[C@H]2CC(=O)NCCCOC | -5.9 | / | / | -0.8 | -0.5 | -2.4 | / | /
COc1ccc(OCC(=O)Nc2nnc(S(=O)(=O)N3CCCCCC3)s2)cc1 | 2.6 | 4.9 | 0.5 | 40.5* | -0.6 | -0.9 | 27.5 | 7.5*
Cc1[nH]c2ccccc2c1/C=N/n1cnnc1 | -0.6 | -1.0 | -4.4 | 1.9 | 2.3 | -0.8 | / | /
COc1ccc(Br)cc1CNC(=O)Cc1c(C(=O)O)[nH]c2ccc(Cl)cc12 | -5.0 | -9.5 | 35.4 | 58.0* | 6.6 | -3.9 | 44.9* | 11.5*
COc1cc(C2c3c([nH]c(=O)[nH]c3=O)Nc3ccc4ccccc4c32)ccc1O (stereo unspecified) | -3.8 | 5.8 | 1.1 | 42.8* | 7.3 | -3.6 | 23.7 | 8.2*
CN(C)S(=O)(=O)c1cccc(-c2nn(-c3ccccc3)cc2/C=C2\SC(=S)NC2=O)c1 | -1.8 | 22.3 | 39.6 | 69.0* | -0.1 | 0.1 | 88.6* | 66.0*
O=C(Cn1nnc(-c2ccccc2F)n1)Nc1ccc(F)cc1F | -4.6 | / | / | -1.0 | 0.5 | -4.0 | / | /
COc1ccc(C=Nn2c(-c3n[nH]c4c3CCC4)n[nH]c2=S)cc1OCc1ccccc1 | 0.6 | / | / | 48.7* | -1.2 | 1.7 | 45.1* | 17.4*
COc1cc(/C=C(\C#N)C(=O)Nc2ccccc2C(=O)O)cc(Cl)c1OC | 7.6 | -7.5 | 12.3 | 47.1* | 2.7 | 6.4 | 76.6* | 40.9*
CCN(c1ccc(OC)cc1)S(=O)(=O)c1nnc(NC(=O)COc2ccccc2)s1 | 0.0 | -0.9 | -6.6 | 66.1* | 5.4 | -0.8 | 54.0* | 19.0*
Cc1ccc(S(=O)(=O)Nc2ccccc2-c2ccccc2NS(=O)(=O)c2ccc(C)cc2)cc1 | 0.7 | 2.1 | 12.6 | 73.6* | -4.1 | 1.3 | 88.5* | 59.3*
NC1=C(Cl)C(=O)c2ccccc2C1=O | -23.2 | 0.8 | -1.2 | 5.5 | 0.1 | -24.8 | / | /
CCCn1nc(C(=O)Nc2ccc(S(=O)(=O)Nc3nccs3)cc2)c2ccccc2c1=O | -0.1 | 3.3 | 2.1 | 65.0* | 0.7 | -3.8 | 56.1* | 23.4*
Cc1cccc2sc(NNC(=O)c3ccc(S(=O)(=O)N4CCc5ccccc5C4)cc3)nc12 | -5.2 | -3.7 | -2.8 | 53.7* | -0.1 | -2.6 | 59.2* | 30.3*
